Activity calls are given as the source filed them. The rule behind the calls is not given here.

In ChEMBL document CHEMBL3632527 (J Med Chem, 2015) one finds Ki, EC50 and Activity data, which are given here for 5 compounds.

For series [1], the target named is T1, Translocator protein (Homo sapiens, UniProt P30536). Put plainly: Displacement of [3H]PK11195 from TSPO in human T98G cell membranes incubated for 90 mins by competition radioligand binding assay. On the technique in general: Loss of bound radioactivity is the signal in a displacement assay; it reports binding, not function.
T1 sequence (P30536 whole entry): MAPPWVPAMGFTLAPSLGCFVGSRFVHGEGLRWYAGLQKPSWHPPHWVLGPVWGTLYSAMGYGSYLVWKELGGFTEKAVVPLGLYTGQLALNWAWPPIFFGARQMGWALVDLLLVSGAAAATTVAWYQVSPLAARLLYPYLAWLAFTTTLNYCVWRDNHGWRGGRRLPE
The subject of series [2] is T98G. As to the kind of experiment: Potentiation of antiproliferative activity of PK11195 against human T98G cells incubated for 48 hrs by BrdU enzyme-linked immunosorbent assay. The format is functional, cell-based.
Series [3] addresses T1, Translocator protein. Put plainly: Displacement of [3H]PK11195 from TSPO in human HEK293T cell membranes incubated for 90 mins by competition radioligand binding assay. Also noted: species or system HEK-293T.
Series [4] has as its system T98G. Put plainly: Potentiation of antiproliferative activity of PK11195 at 10 uM against human T98G cells incubated for 48 hrs by BrdU enzyme-linked immunosorbent assay. The format is functional, cell-based.
Series [5] relates to T98G. Put plainly: Cytotoxicity against human T98G cells assessed as cell viability in the presence of PK11195 after 48 hrs by cell titer blue staining based fluorescence method.
Series [6] concerns T98G. Put plainly: Antiproliferative activity against human T98G cells at 1 to 100 uM incubated for 48 hrs by BrdU enzyme-linked immunosorbent assay. The format is functional, cell-based. In short, it runs like this: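 Basal proliferation of T98G human glioma cells, which carry the Ala147 TSPO genotype without the rs6971 polymorphism, was measured with compounds alone at 1–100 μM.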

The subject of series [7] is T98G. Put plainly: Cytotoxicity against human T98G cells assessed as cell viability after 48 hrs by cell titer blue staining based fluorescence method. For orientation: Alamar Blue is a resazurin reagent that responds to reducing activity.
Series [8] relates to T98G. Put plainly: Potentiation of antiproliferative activity of PK11195 at 100 uM against human T98G cells incubated for 48 hrs by BrdU enzyme-linked immunosorbent assay. The format is functional, cell-based.
The test system of series [9] is T98G. As to the kind of experiment: Potentiation of antiproliferative activity of PK11195 at 62.5 uM against human T98G cells incubated for 48 hrs by BrdU enzyme-linked immunosorbent assay. The format is functional, cell-based.

Usually Ki stands for a dissociation constant, usually derived from enzyme kinetics or from competition with a known ligand. As a reminder, the EC50 is the midpoint of the concentration-response curve. As to `CCN(CC)C(=O)Cn1c(-c2ccc(OC)cc2)cc2c(C)cc(C)cc21`, the results for the Ki in series [1] and in series [3] were 806 nM and 28.1 nM, respectively. For the same compound, the EC50 in series [2] worked out at 14700 nM. Further, the result in series [4] was Active. Further, the Activity result in [5] and in series [7] was “Non-toxic” throughout. Also, the outcome in [6] was inactive.
Consider `CCN(CC)C(=O)Cn1c(-c2ccc(OC)cc2)nc2c(C)cc(C)nc21`, for which the outcome in [8] and in series [6] was inactive. The results for the Ki in series [1] and in series [3] were 144 nM and 29.1 nM, respectively. For the same compound, the Activity entry in [5] and in series [7] was “Non-toxic” throughout.
In the case of `CCN(CC)C(=O)Cn1c(-c2ccc(OC)cc2)nc2c(C)cc(C)cc21`, the Ki in series [1] amounted to 398 nM; in series [3], 224 nM. In addition, the result in series [9] was Active. Also, the Activity entry in [5] and in [7] was “Non-toxic” in each case. Moreover, in series [6], the outcome was inactive.
In the case of `CCN(CC)C(=O)Cc1c(-c2ccc(OC)cc2)nn2c(C)cc(C)nc12`, the outcome in series [8] and in [6] was inactive. The Activity entry in series [5] and in [7] was “Non-toxic” in each case.
For the compound `CCN(CC)C(=O)Cn1c(-c2ccc(OC)cc2)nc2c(C)nc(C)nc21`, the outcome in series [8] and in series [6] was inactive. The Ki in series [1] and in series [3] was > 10000 nM throughout. The Activity result in series [5] and in [7] was “Non-toxic” each time.
